The molecules below were run against Human immunodeficiency virus type 1 protease (Human immunodeficiency virus 1) (UniProt Q72874) (assay: Inhibition of HIV1 protease at 5 uM).
Procedure, shortened: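 Crude click-reaction DMSO mixtures (azide-alkyne, CuSO4 with copper turning, 1:1 tBuOH/H2O, 50 °C, 5 days) diluted to 5 µM in 0.1 M MES, 0.2 M NaCl, pH 5.25, 5% glycerol; HIV-1 protease 20 µg/mL plus fluorogenic substrate 50 µM added; fluorescence read directly in microplate; percent inhibition; TL-3 100 nM positive control.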

inhibition [%] | Compound
28 | Cc1ccc(Cl)cc1N1CCN(Cc2cn([C@@H](Cc3ccccc3)[C@H](Cc3ccccc3)NC(=O)C3CCCC3)nn2)CC1
15 | Cc1ccc(Cl)cc1N1CCN(Cc2cn([C@@H](Cc3ccccc3)[C@H](Cc3ccccc3)NC(=O)NC3CCCCC3)nn2)CC1
53 | Cc1ccc(Cl)cc1N1CCN(Cc2cn([C@@H](Cc3ccccc3)[C@H](Cc3ccccc3)NC(=O)OCC3CCCCC3)nn2)CC1
48 | O=C(N[C@@H](Cc1ccccc1)[C@H](Cc1ccccc1)n1cc(CN2CCN(c3ccc(C(F)(F)F)cc3)CC2)nn1)OC1CCCC1
76 | Cc1ccc(Cl)cc1N1CCN(Cc2cn([C@@H](Cc3ccccc3)[C@H](Cc3ccccc3)NC(=O)OCC3CCCC3)nn2)CC1
55 | Cc1cccc(N2CCN(Cc3cn([C@@H](Cc4ccccc4)[C@H](Cc4ccccc4)NC(=O)OC4CCCC4)nn3)CC2C)c1 (stereo not given in full)
22 | O=C(N[C@@H](Cc1ccccc1)[C@H](Cc1ccccc1)n1cc(CN2CCN(C3CCCCC3)CC2)nn1)OC1CCCC1
26 | O=C(N[C@@H](Cc1ccccc1)[C@H](Cc1ccccc1)n1cc(CN2CCC(O)(c3ccc(Cl)cc3)CC2)nn1)OC1CCCC1
29 | Cc1ccc(Cl)cc1N1CCN(Cc2cn([C@@H](Cc3ccccc3)[C@H](Cc3ccccc3)NC(=O)OCc3ccccc3)nn2)CC1
34 | O=C(N[C@@H](Cc1ccccc1)[C@H](Cc1ccccc1)n1cc(CN2CCC(O)(c3cccc(C(F)(F)F)c3)CC2)nn1)OC1CCCC1
87 | Cc1cccc(N2CCN(Cc3cn([C@@H](Cc4ccccc4)[C@H](Cc4ccccc4)NC(=O)OC4CCCC4)nn3)CC2)c1
64 | O=C(N[C@@H](Cc1ccccc1)[C@H](Cc1ccccc1)n1cc(CN2CCN(c3ccc(F)cc3)CC2)nn1)OC1CCCC1
35 | O=C(N[C@@H](Cc1ccccc1)[C@H](Cc1ccccc1)n1cc(CN2CCN(C(=O)OCc3ccccc3)CC2)nn1)OC1CCCC1
77 | O=C(N[C@@H](Cc1ccccc1)[C@H](Cc1ccccc1)n1cc(CN2CCN(c3ccc(Cl)cc3)CC2)nn1)OC1CCCC1
20 | O=C(N[C@@H](Cc1ccccc1)[C@H](Cc1ccccc1)n1cc(CN2CCC(O)(c3ccccc3)CC2)nn1)OC1CCCC1
58 | O=C(N[C@@H](Cc1ccccc1)[C@H](Cc1ccccc1)n1cc(CN2CC=C(c3ccc(Cl)cc3)CC2)nn1)OC1CCCC1
29 | O=C(N[C@@H](Cc1ccccc1)[C@H](Cc1ccccc1)n1cc(CN2CCN(Cc3ccc4c(c3)OCO4)CC2)nn1)OC1CCCC1
81 | O=C(N[C@@H](Cc1ccccc1)[C@H](Cc1ccccc1)n1cc(CN2CCN(c3ccc(F)cc3F)CC2)nn1)OC1CCCC1
85 | O=C(N[C@@H](Cc1ccccc1)[C@H](Cc1ccccc1)n1cc(CN2CCN(c3cccc(O)c3)CC2)nn1)OC1CCCC1
17 | Cc1ccc(Cl)cc1N1CCN(Cc2cn([C@@H](Cc3ccccc3)[C@H](Cc3ccccc3)NC(=O)C3CCCCC3)nn2)CC1
27 | CCOC(=O)N1CCN(Cc2cn([C@@H](Cc3ccccc3)[C@H](Cc3ccccc3)NC(=O)OC3CCCC3)nn2)CC1
93 | O=C(N[C@@H](Cc1ccccc1)[C@H](Cc1ccccc1)n1cc(CN2CCN(c3cccc(Cl)c3)CC2)nn1)OC1CCCC1
48 | O=C(N[C@@H](Cc1ccccc1)[C@H](Cc1ccccc1)n1cc(CN2CCC(O)(c3ccc(Cl)c(C(F)(F)F)c3)CC2)nn1)OC1CCCC1
31 | Cc1ccc(Cl)cc1N1CCN(Cc2cn([C@@H](Cc3ccccc3)[C@H](Cc3ccccc3)NC(=O)Oc3ccccc3)nn2)CC1
75 | Cc1ccc(Cl)cc1N1CCN(Cc2cn([C@@H](Cc3ccccc3)[C@H](Cc3ccccc3)NC(=O)OCC3CCC3)nn2)CC1
23 | O=C(N[C@@H](Cc1ccccc1)[C@H](Cc1ccccc1)n1cc(CN2CCC(n3c(=O)[nH]c4ccccc43)CC2)nn1)OC1CCCC1
25 | COC(=O)N[C@@H](Cc1ccccc1)[C@H](Cc1ccccc1)n1cc(CN2CCN(c3cc(Cl)ccc3C)CC2)nn1
38 | COc1ccccc1N1CCN(Cc2cn([C@@H](Cc3ccccc3)[C@H](Cc3ccccc3)NC(=O)OC3CCCC3)nn2)CC1

inhibition [%] | Compound
73 | Cc1ccc(Cl)cc1N1CCN(Cc2cn([C@@H](Cc3ccccc3)[C@H](Cc3ccccc3)NC(=O)OCC(C)C)nn2)CC1
12 | O=C(N[C@@H](Cc1ccccc1)[C@H](Cc1ccccc1)n1cc(CN2CCN(c3ccncc3)CC2)nn1)OC1CCCC1
25 | Cc1ccc(Cl)cc1N1CCN(Cc2cn([C@@H](Cc3ccccc3)[C@H](Cc3ccccc3)NC(=O)c3ccco3)nn2)CC1
76 | O=C(N[C@@H](Cc1ccccc1)[C@H](Cc1ccccc1)n1cc(CN2CCN(c3ccccc3Cl)CC2)nn1)OC1CCCC1
19 | Cc1ccc(Cl)cc1N1CCN(Cc2cn([C@@H](Cc3ccccc3)[C@H](Cc3ccccc3)NC(=O)NC(C)C)nn2)CC1
41 | CCOC(=O)N[C@@H](Cc1ccccc1)[C@H](Cc1ccccc1)n1cc(CN2CCN(c3cc(Cl)ccc3C)CC2)nn1
82 | O=C(N[C@@H](Cc1ccccc1)[C@H](Cc1ccccc1)n1cc(CN2CCN(c3ccccc3)CC2)nn1)OC1CCCC1
26 | CCN1CCN(Cc2cn([C@@H](Cc3ccccc3)[C@H](Cc3ccccc3)NC(=O)OC3CCCC3)nn2)CC1
80 | Cc1ccccc1N1CCN(Cc2cn([C@@H](Cc3ccccc3)[C@H](Cc3ccccc3)NC(=O)OC3CCCC3)nn2)CC1
67 | O=C(N[C@@H](Cc1ccccc1)[C@H](Cc1ccccc1)n1cc(CN2CCC(c3ccccc3)CC2)nn1)OC1CCCC1
69 | Cc1ccc(Cl)cc1N1CCN(Cc2cn([C@@H](Cc3ccccc3)[C@H](Cc3ccccc3)NC(=O)OCC3CC3)nn2)CC1
89 | O=C(N[C@@H](Cc1ccccc1)[C@H](Cc1ccccc1)n1cc(CN2CCN(c3cc(Cl)cc(Cl)c3)CC2)nn1)OC1CCCC1
75 | Cc1ccc(Cl)cc1N1CCN(Cc2cn([C@@H](Cc3ccccc3)[C@H](Cc3ccccc3)NC(=O)OC3CCC3)nn2)CC1
63 | Cc1ccc(Cl)cc1N1CCN(Cc2cn([C@@H](Cc3ccccc3)[C@H](Cc3ccccc3)NC(=O)OC3CCCCCC3)nn2)CC1
14 | O=C(N[C@@H](Cc1ccccc1)[C@H](Cc1ccccc1)n1cc(CN2CCN(c3cnccn3)CC2)nn1)OC1CCCC1
66 | Cc1ccc(Cl)cc1N1CCN(Cc2cn([C@@H](Cc3ccccc3)[C@H](Cc3ccccc3)NC(=O)OC3CCCCC3)nn2)CC1
36 | O=C(N[C@@H](Cc1ccccc1)[C@H](Cc1ccccc1)n1cc(CN2CCN(c3ccccn3)CC2)nn1)OC1CCCC1
19 | Cc1ccc(Cl)cc1N1CCN(Cc2cn([C@@H](Cc3ccccc3)[C@H](Cc3ccccc3)NC(=O)NC3CCCC3)nn2)CC1
51 | CC(C)(C)OC(=O)N1CCN(Cc2cn([C@@H](Cc3ccccc3)[C@H](Cc3ccccc3)NC(=O)OC3CCCC3)nn2)CC1
30 | Cc1ccc(Cl)cc1N1CCN(Cc2cn([C@@H](Cc3ccccc3)[C@H](Cc3ccccc3)NC(=O)Nc3ccc(F)cc3)nn2)CC1
28 | O=C(N[C@@H](Cc1ccccc1)[C@H](Cc1ccccc1)n1cc(CN2CCCC(c3ccccc3)C2)nn1)OC1CCCC1 (stereo not given in full)
86 | O=C(N[C@@H](Cc1ccccc1)[C@H](Cc1ccccc1)n1cc(CN2CCN(c3ccc(Cl)c(Cl)c3)CC2)nn1)OC1CCCC1
86 | Cc1c(Cl)cccc1N1CCN(Cc2cn([C@@H](Cc3ccccc3)[C@H](Cc3ccccc3)NC(=O)OC3CCCC3)nn2)CC1
70 | O=C(N[C@@H](Cc1ccccc1)[C@H](Cc1ccccc1)n1cc(CN2CCC(Cc3ccccc3)CC2)nn1)OC1CCCC1
25 | O=C(N[C@@H](Cc1ccccc1)[C@H](Cc1ccccc1)n1cc(CN2CCN(c3ncccn3)CC2)nn1)OC1CCCC1
85 | Cc1ccc(Cl)cc1N1CCN(Cc2cn([C@@H](Cc3ccccc3)[C@H](Cc3ccccc3)NC(=O)O[C@H]3CCOC3)nn2)CC1
41 | Cc1ccc(Cl)cc1N1CCN(Cc2cn([C@@H](Cc3ccccc3)[C@H](Cc3ccccc3)NC(=O)OCC3CCCO3)nn2)CC1 (stereo not given in full)

Compound | inhibition [%]
O=C(N[C@@H](Cc1ccccc1)[C@H](Cc1ccccc1)n1cc(CN2CCN(c3cccc(C(F)(F)F)c3)CC2)nn1)OC1CCCC1 (stereo in doubt; (S,S)-7d) [listing 1 of 2 here] | 87
O=C(N[C@@H](Cc1ccccc1)[C@H](Cc1ccccc1)n1cc(CN2CCC3(CC2)C(=O)NCN3c2ccccc2)nn1)OC1CCCC1 | 17
O=C(N[C@@H](Cc1ccccc1)[C@H](Cc1ccccc1)n1cc(CN2CCN(c3cccc(C(F)(F)F)c3)CC2)nn1)OC1CCCC1 (stereo in doubt; (S,S)-11s) | 86

Each molecule was assayed against Human immunodeficiency virus type 1 protease (Human immunodeficiency virus 1, UniProt Q72874) (assay: Inhibition of HIV1 protease).
Procedure, shortened: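 HIV-1 protease (SF-2-WTQ7K-Pr construct for the isolated inhibitors) at 20 µg/mL with 50 µM fluorogenic substrate Abz-Thr-Ile-Nle/Phe-(p-NO2)Gln-Arg-NH2, in 0.1 M MES, 0.2 M NaCl, pH 5.25, 5% (v/v) glycerol. Crude mixtures were screened at 5 µM as percent inhibition.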

Compound | Ki [nM]
Cc1ccc(C)c(N2CCN(Cc3nnn([C@@H](Cc4ccccc4)[C@H](Cc4ccccc4)NC(=O)OC4CCCC4)c3[C@H](C)O)CC2)c1 | 10
Cc1ccc(Cl)cc1N1CCN(Cc2nnn([C@@H](Cc3ccccc3)[C@H](Cc3ccccc3)NC(=O)OC3CCCC3)c2[C@@H](C)O)CC1 | 28
CC(C)(C)OC(=O)N[C@@H](Cc1ccccc1)[C@H](Cc1ccccc1)N=[N+]=[N-] | 31000
Cc1ccc(Cl)cc1N1CCN(Cc2nnn([C@@H](Cc3ccccc3)[C@H](Cc3ccccc3)NC(=O)OC3CCCC3)c2[C@H](C)O)CC1 | 21
O=C(N[C@@H](Cc1ccccc1)[C@H](Cc1ccccc1)n1cc(CN2CCN(c3cccc(C(F)(F)F)c3)CC2)nn1)OC1CCCC1 (stereo in doubt; (S,S)-7d) [listing 2 of 2 here] | 98
Cc1ccc(C)c(N2CCN(Cc3nnn([C@@H](Cc4ccccc4)[C@H](Cc4ccccc4)NC(=O)OC4CCCC4)c3CO)CC2)c1 | 14
Cc1ccc(Cl)cc1N1CCN(Cc2nnn([C@@H](Cc3ccccc3)[C@H](Cc3ccccc3)NC(=O)OC3CCCC3)c2CO)CC1 | 8

— ChEMBL document CHEMBL1138217, “Rapid discovery and structure-activity profiling of novel inhibitors of human immunodeficiency virus type 1 protease enabled by the copper(I)-catalyzed synthesis of 1,2,3-triazoles and their further functionalization” (J Med Chem, 2006)
